# This is a sample that favours compounds with a hit; in the whole collection about 2.5% have one here.
# bovine MsrA act: bovine MsrA enzyme activators, primary screen, biochemical, absorbance, HTS; Methionine sulfoxide reductase A (Bos taurus); purified bovine MsrA, absorbance read-out; activation, % at 10.6 µM; 0.3% of 360,000 active; AID 602163, 2012; in the data active = activation above about 7.5%;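 note: 0% = vehicle and 100% = reference activator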
# MsrA inhibitor: bovine MsrA enzyme inhibitors, primary screen, biochemical, absorbance, HTS | Methionine sulfoxide reductase A (Bos taurus) | purified bovine MsrA, absorbance read-out | inhibition, % at 15.5 µM | 0.75% of 360,000 active; in the data active = inhibition above about 4.5%;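 note: 0% = vehicle wells with enzyme and 100% = reference inhibitor wells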
# NadD block: inhibitors of S. aureus NadD, primary screen, biochemical, colorimetric, uHTS. purified NadD enzyme, colorimetric absorbance read-out. inhibition, % at 20 µM. 0.78% of 360,000 active; in the data active = inhibition above about 26%
# GalR3 antag: GalR3 antagonists in HEK293 cells, primary screen, cell-based, fluorescence readout | HEK293 GalR3-CNG cAMP membrane potential fluorescence; galR3 body fused to GalR1 C-terminus | inhibition, % at 3 µM | 0.44% of 360,000 active;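 active = inhibition above the screen-wide average plus 3 SD, cut at about 13% in these data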;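 note: forskolin and galanin both at EC90 stimulate the cells; cAMP rise reported by CNG channel membrane potential dye signal; 0% = forskolin plus galanin with DMSO and 100% = forskolin alone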
# NR2E3 ag-1: NR2E3 agonists in two-hybrid cells, primary screen, cell-based, luminescence, CHO-S, Gal4-NCOR/VP16-NR2E3; Photoreceptor-specific nuclear receptor (Homo sapiens), Q9Y5X4; luciferase; inhibition of corepressor binding, % at 3.98 µM; 0.35% of 360,000 active;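 active = inhibition above the mean of all tested compounds plus 3 SD, cut at about 70% in these data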;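 note: 0% = DMSO with NR2E3 transfected cells and 100% = cells lacking NR2E3 construct; higher means lower luciferase signal from less NR2E3 corepressor binding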
# NR2E3 ag-2: inhibitors of NR2E3-RetCOR corepressor binding, primary screen, NR2E3 agonist project, biochemical, TR-FRET, GST-NR2E3, biotin-RetCOR; Photoreceptor-specific nuclear receptor (Homo sapiens), Q9Y5X4; 1536-well; inhibition of corepressor binding, % at 4.78 µM; 0.12% of 320,000 active; AID 2300, 2010;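 active = percent inhibition above the cutoff of mean plus 3 SD of all tested compounds, set per screening campaign, cut at about 20% in these data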;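 note: 0% = DMSO wells and 100% = biotin wells as full block of FRET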
#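 System: GST-tagged NR2E3 plus biotinylated RetCOR corepressor; Amount: 1.35 nM GST-tagged NR2E3 final; Dosing: single nominal compound dose of 4.8 µM; Schedule: 5 h incubation at 4 °C; Technique: TR-FRET with europium anti-GST and streptavidin-D2, 340 nm excitation; Controls: biotin wells as high control, 0.6% DMSO wells as low control.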
# NR2E3 ag confirm: NR2E3 agonists, confirmation, biochemical, TR-FRET; activation (reported as inhibition), % at 3.98 µM; shares compounds with NR2E3 ag-2; cell-free NR2E3 corepressor release, 5 h; 39% of 360 active; in the data active = activation above about 20%
# PPARg-NCOR2 ctr: agonists of PPARg-NCOR2 corepressor interaction, counter-screen for NR2E3 agonist project, biochemical, TR-FRET; TR-FRET PPARg-NCOR2 coregulator interaction; 45% of 360 active; shares compounds with NR2E3 ag-2; inhibition, % at 3.98 µM; in the data active = inhibition above about 20%;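 note: 0% = DMSO vehicle and 100% = wells without protein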
# * = called active by the depositor; nt = no result shown.
SMILES,bovine MsrA act,MsrA inhibitor,NadD block,GalR3 antag,NR2E3 ag-1,NR2E3 ag-2,NR2E3 ag confirm,PPARg-NCOR2 ctr
COc1ccc(S(=O)(=O)N2CCC(C(=O)NCCN3CCOCC3)CC2)cc1C,0,0,-2,-10,-23,3,nt,nt
CC1CN(Cc2c(O)ccc3c2oc(=O)c2ccccc23)CC(C)O1 (stereo unspecified),-11,3,4,-1,-4,9,nt,nt
CN(C)C(CNC(=O)CSc1nc2sc3c(c2c(=O)n1C)CCC3)c1ccccc1 (stereo unspecified),-1,1,-1,-5,-2,2,nt,nt
Nc1ccc(N2CCCCC2)c2nonc12,3,-1,5,-4,-43,43*,-16,-14
COc1ccc(OCc2nc3c4cc(OC)c(OC)cc4nc(=S)n3[nH]2)cc1,1,0,20,-10,18,21*,6,11
O=C1C=C(O)c2cccc3cccc1c23,-9,2,0,-2,-26,23*,11,19
CC(=O)NC(c1ccc(F)c(F)c1)c1nc(-c2ccc(F)c(Cl)c2)cs1 (stereo unspecified),0,2,-8,1,1,nt,nt,nt
CC(=O)Nc1ccc(NC(=O)C(C)OC(=O)/C(C#N)=C/c2ccc(N(C)C)cc2)cc1 (stereo unspecified),-2,1,-2,-6,-46,34*,30*,30*
Cc1cc(-c2csc(NC(=O)c3ccc(S(=O)(=O)N(C)C)cc3)n2)c(C)n1-c1ccccc1,0,2,40*,-5,-21,-2,nt,nt
CCn1c(SCC(=O)NNC(=O)c2ccc(C)cc2)nnc1C1CC1,-1,0,8,-9,19,-1,nt,nt
CCC(C(=O)NC1CCCC1)n1nc(C)n2c(cc3occc32)c1=O (stereo unspecified),4,2,-6,3,-13,0,nt,nt
CN(c1ccc(Cl)cc1)c1cc(=O)n(C)c2ccccc12,-4,2,6,-1,-20,21*,3,5
Cc1cccc2c(=O)oc(-c3ccccc3Cl)nc12,-7,0,-1,-4,3,-2,nt,nt
Cc1c(F)cccc1NC(=O)CCCCCC1NC(=O)NC1C (stereo unspecified),-3,0,2,-2,-6,97*,89*,92*
CCCc1nnc(NC(=O)CCC(=O)N2CCN(Cc3ccc(F)cc3)CC2)s1,0,1,5,-3,24,0,nt,nt
Cc1c(NC(=S)N/N=C/c2ccc([N+](=O)[O-])cc2O)c(=O)n(-c2ccccc2)n1C,-8,3,-4,1,10,-1,nt,nt
COc1cccc(CN2CCN(Cc3ccc(C)o3)CC2CCO)c1 (stereo unspecified),-3,2,-1,9,-48,-3,nt,nt
COc1ccc(OC)c(C2C(C(=O)c3cc4ccccc4o3)=C(O)C(=O)N2c2cc(C)on2)c1 (stereo unspecified),-5,3,16,-2,-28,24*,17,11
O=C(O)c1ccc(-n2cccc2/C=C2/SC(=O)N(CC(=O)N3CCCC3)C2=O)cc1,-4,1,-8,-9,-54,21*,18,6
Fc1ccc(NCc2nnc(SCc3nnc(-c4ccccc4)o3)n2CC2CCCO2)cc1 (stereo unspecified),-1,0,9,-4,-5,36*,-18,4
O=C(CSc1nc2ccccc2c(=O)n1-c1ccccc1Cl)Nc1cccc(S(=O)(=O)N2CCOCC2)c1,-7,2,18,-1,-7,25*,-6,-8
CC(O)[C@H]1CC[C@H]2[C@@H]3CC[C@H]4C[C@@H](O)CC[C@]4(C)[C@H]3C(=O)C[C@]12C (stereo partly specified),0,-1,-1,-6,-17,-1,nt,nt
COC(=O)c1cc2ccsc2n1CC(=O)Nc1cc(C)cc(C)c1,-4,-1,1,-3,-11,36*,19,20*
O=C1C=C(N2CCOCC2)c2ccccc2C1=O,-7,-1,7,-11,17,33*,38*,65*
O=c1cc(OCc2ccccc2)cc[nH]1,-5,1,5,-2,12,50*,40*,15
SMILES,bovine MsrA act,MsrA inhibitor,NadD block,GalR3 antag,NR2E3 ag-1,NR2E3 ag-2,NR2E3 ag confirm,PPARg-NCOR2 ctr
Cc1cc(C2C(C#N)=C(N)SC(N)=C2C#N)c(C)s1,-11,nt,4,nt,7,24*,11,38*
N#Cc1ccc(COC(=O)C2CC(=O)N(CCc3ccccc3)C2)cc1 (stereo unspecified),-1,-1,3,-2,-4,nt,nt,nt
COC(=O)c1c(N)c2ccccc2[nH]c1=O,-4,2,4,-4,-16,4,nt,nt
COc1ccc(CN2C(=O)Cc3c2nc(N)c2c(N)nc(N4CCCCC4)c(C#N)c32)cc1,nt,nt,nt,nt,nt,-1,nt,nt
C=CCn1c(SCC(=O)NC(=O)NCc2ccco2)nc2sc(C)c(C)c2c1=O,-1,0,9,-2,-7,22*,-2,8
CCC(Sc1nc(-c2ccccc2)c(C#N)c(=O)[nH]1)C(=O)Nc1cc(C)on1 (stereo unspecified),1,0,-2,-2,-12,27*,20*,42*
Fc1ccc(N2Cc3ccsc3C=N2)cc1,-4,2,-4,-5,-31,1,nt,nt
Cc1oc2c(c1C(=O)NCc1cccnc1)C(=O)c1ccccc1C2=O,nt,nt,nt,nt,nt,22*,19,0
Cc1cccc(NC(=O)/C(C#N)=C/c2ccc[nH]2)c1C,-2,3,-7,-1,-69,nt,nt,nt
Cc1ccc(-c2c3c(nc4sc(C(N)=O)c(N)c24)CCCC3)o1,-9,1,3,-3,15,26*,-10,2
N#CC1=C(N)C2=CCCC[C@H]2[C@H](c2ccccc2)C1(C#N)C#N,-3,1,1,-1,-24,0,nt,nt
CN(C(=O)c1ccc(NC(=O)Cc2ccc(NC(=O)C3CCN(C(=O)c4ccccc4)CC3)cc2)cc1)C1CC1,-6,-1,3,-5,-24,21*,1,-4
